Source: ChEMBL document CHEMBL4000163, “Pyrazole derived ultra-short antimicrobial peptidomimetics with potent anti-biofilm activity” (Eur J Med Chem, 2017)
≈ marks a conversion by molar mass, not a printed value. Calls of active or inactive are those of the source. The rule behind the calls is not given here.

How the values were obtained:
[1] = Therapeutic index, ratio of MHC for sheep RBC to geometric mean of MICs for four bacterial strains
[2] = Therapeutic index, ratio of MHC for sheep RBC to MIC for Staphylococcus aureus KCTC 1621
RAW264.7 [3] = assay: Antiinflammatory activity in mouse RAW264.7 cells assessed as inhibition of LPS-induced TNF-alpha production at 32 ug/mL preincubated with cells followed by LPS addition measured after 6 hrs by ELISA; format: functional
Method in brief: (§1)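 RAW264.7 cells seeded at 5 × 10⁴ cells/well, left overnight, then given peptide at 37 °C. Unbound peptide was washed off with PBS (five washes) before LPS (20 ng/mL) was added for 6 h at 37 °C. TNF-α in the samples was measured by mouse ELISA. Mean ± SEM of technical triplicates, one-way ANOVA with Bonferroni post-test.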

Staphylococcus aureus [4] = assay: Antimicrobial activity against Staphylococcus aureus KCTC 1621 in presence of MgCl2; format: functional
Method in brief: (§2)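 MIC by microdilution with 2 × 10⁶ CFU/ml S. aureus KCTC 1621 in LB medium supplemented with physiological salt: 150 mM NaCl, 1 mM MgCl₂ or 2.5 mM CaCl₂; growth inhibition endpoint as in the standard MIC assay.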

Escherichia coli [5] = assay: Induction of outer membrane permeabilization in Escherichia coli KCTC 1682 assessed as NPN uptake by spectrofluorophotometric analysis; format: functional
Method in brief: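 E. coli KCTC 1682 at OD600 0.05 in 5 mM HEPES pH 7.2 with 5 mM KCN; NPN 10 µM final, background fluorescence recorded (ex 350, em 420 nm). Peptide aliquots at various concentrations added and fluorescence followed over time until no further rise.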

Pseudomonas aeruginosa [6] = assay: Antibacterial activity against multidrug-resistant Pseudomonas aeruginosa CCARM 2109 after 18 to 20 hrs by broth microdilution assay; format: functional; details: read-out: MIC100
Method in brief: (§3)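 Broth microdilution in 1% peptone: bacteria at 2 × 10⁶ CFU/mL mixed 1:1 with serial 2-fold peptide dilutions, 18-20 h at 37 °C; growth read as absorbance at 600 nm. MIC taken as lowest concentration giving 100% growth inhibition.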

[7] = Therapeutic index, ratio of MHC for sheep RBC to MIC for Staphylococcus epidermidis KCTC 1917
RAW264.7 [8] = assay: Antiinflammatory activity in mouse RAW264.7 cells assessed as inhibition of LPS-induced TNFalpha mRNA expression at 16 ug/mL after 3 hrs by RT-PCR method; format: functional, cell-based
Method in brief: (§4)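 RAW264.7 cells plated at 5×10^5 cells/well and cultured overnight. They were stimulated with 20 ng/mL LPS, with or without peptide, in DMEM with 10% bovine serum, for 3 h (TNF-α) or 6 h (iNOS). Total RNA was reverse-transcribed with oligo(dT)15 primers and amplified for 30 cycles (annealing 55 °C). mRNA was analysed by PCR.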

Pseudomonas aeruginosa [9] = assay: Antimicrobial activity against Pseudomonas aeruginosa KCTC 1637 incubated for 18 to 20 hrs by broth microdilution assay; format: functional; details: read-out: MIC100
Method in brief: (§5)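 Broth microdilution in 1% peptone. Inoculum was 2 × 10⁶ CFU/mL mixed 1:1 with serial 2-fold peptide dilutions and incubated 18–20 h at 37 °C. Growth was read as absorbance at 600 nm; MIC is the lowest peptide concentration giving 100% growth inhibition.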

Pseudomonas aeruginosa [10] = assay: Potency index, ratio of LL-37 MIC100 to compound MIC100 for Pseudomonas aeruginosa KCTC 1637; format: functional
Escherichia coli [11] = assay: Antimicrobial activity against Escherichia coli KCTC 1682 in presence of NaCl; format: functional
Method in brief: (§6)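 MIC in LB medium with added 150 mM NaCl, 1 mM MgCl₂ or 2.5 mM CaCl₂. Inoculum of 2 × 10⁶ CFU/mL with peptide. Otherwise as the broth microdilution MIC assay; MIC is the lowest concentration giving 100% growth inhibition.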

[12] = tested on: Staphylococcus epidermidis; assay: Antimicrobial activity against Staphylococcus epidermidis KCTC 1917 incubated for 18 to 20 hrs by broth microdilution assay; format: functional; details: read-out: MIC100
Method in brief: as §5

Staphylococcus aureus [13] = assay: Potency index, ratio of melittin MIC100 to compound MIC100 for methicillin resistant Staphylococcus aureus CCARM 3095; format: functional
Staphylococcus aureus [14] = assay: Potency index, ratio of LL-37 MIC100 to compound MIC100 for Staphylococcus aureus KCTC 1621; format: functional
Escherichia coli [15] = assay: Antimicrobial activity against Escherichia coli KCTC 1682 in presence of MgCl2; format: functional
Method in brief: as §6

Staphylococcus aureus [16] = assay: Antibacterial activity against methicillin resistant Staphylococcus aureus CCARM 3089 after 18 to 20 hrs by broth microdilution assay; format: functional; details: read-out: MIC100
Method in brief: as §3

Enterococcus faecium = assay: Antibacterial activity against vancomycin-resistant Enterococcus faecium ATCC 51559 after 18 to 20 hrs by broth microdilution assay; format: functional; details: read-out: MIC100
Method in brief: as §3

Escherichia coli [17] = assay: Antimicrobial activity against Escherichia coli KCTC 1682 in presence of CaCl2; format: functional
Method in brief: as §6

RAW264.7 [18] = assay: Cytotoxicity against mouse RAW264.7 cells up to 32 ug/mL after 2 days by MTT assay; format: cell-based; details: raw264.7, 48 h
Method in brief: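 Cells in DMEM with 10% FBS seeded at 2×10^4 cells/well and incubated 24 h at 37 °C, 5% CO₂. Serial 2-fold peptide dilutions were added for 2 days, then MTT for 4 h. Formazan was dissolved in 20% SDS/0.01 M HCl and read at 570 nm. Survival is expressed as a percentage of untreated cells.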

Escherichia coli [19] = assay: Induction of inner membrane permeabilisation in Escherichia coli ML-35 assessed as ONPG hydrolysis up to 30 ug/ml by beta-galactosidase enzyme coupled spectrophotometric analysis; format: functional
Method in brief: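 E. coli ML-35 (constitutive cytoplasmic β-galactosidase, lactose permease-deficient) washed and resuspended to OD600 0.5 in 10 mM sodium phosphate pH 7.4, 100 mM NaCl, with 1.5 mM ONPG. o-Nitrophenol release tracked spectrophotometrically over time after peptide addition at various concentrations.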

Pseudomonas aeruginosa [20] = assay: Potency index, ratio of melittin MIC100 to compound MIC100 for Pseudomonas aeruginosa KCTC 1637; format: functional
RAW264.7 [21] = assay: Antiinflammatory activity in mouse RAW264.7 cells assessed as inhibition of LPS-induced TNF-alpha production preincubated with cells followed by LPS addition measured after 6 hrs by ELISA; format: functional, cell-based
Method in brief: as §1

Escherichia coli [22] = assay: Antimicrobial activity against Escherichia coli KCTC 1682 assessed as disruption of bacterial cell membrane at 2 times MIC after 1 hr by transmission electron microscopy; format: functional
Method in brief: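 Bacteria at 2×10^7 CFU/mL in LB, washed three times in PBS. Peptide in PBS was added to a final 2 × MIC and incubated 1 h at 37 °C. Pelleted cells were resuspended in PBS, applied to glow-discharged carbon-film grids, negatively stained with 1% uranyl acetate for 1 min, and imaged by TEM at 120 kV.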

Staphylococcus aureus [23] = assay: Antimicrobial activity against Staphylococcus aureus KCTC 1621 in presence of CaCl2; format: functional
Method in brief: as §2

RAW264.7 [24] = assay: Antiinflammatory activity in mouse RAW264.7 cells assessed as inhibition of LPS-induced iNOS mRNA expression at 16 ug/mL after 6 hrs by RT-PCR method; format: functional, cell-based
Method in brief: as §4

N=C(N)NCCC[C@H](NC(=O)c1nn(CCc2cccc3ccccc23)cc1NC(=O)[C@H](CCCNC(=N)N)NC(=O)c1nn(CCc2cccc3ccccc23)cc1N)C(N)=O
TI [1]: 53.9
TI [2]: 53.9
inhibition at 32 µg/mL (RAW264.7 [3]): > 50%
MIC (Staphylococcus aureus [4]): 8 µg/mL
Activity (Escherichia coli [5]): Dose-dependent effect
MIC (Pseudomonas aeruginosa [6]): 8 µg/mL (≈ 9.35 µM)
TI [7]: 53.9
inhibition (RAW264.7 [8]): Active
MIC (Pseudomonas aeruginosa [9]): 8 µg/mL (≈ 9.35 µM)
Ratio (Pseudomonas aeruginosa [10]): 8
MIC (Escherichia coli [11]): 32 µg/mL
MIC [12]: 32 µg/mL (≈ 37.4 µM)
Ratio (Staphylococcus aureus [13]): 2 - 4
Ratio (Staphylococcus aureus [14]): 8
MIC (Escherichia coli [15]): 32 µg/mL
MIC (Staphylococcus aureus [16]): 8 µg/mL (≈ 9.35 µM)
MIC (Enterococcus faecium): 8 µg/mL (≈ 9.35 µM)
MIC (Escherichia coli [17]): 32 µg/mL
Activity (RAW264.7 [18]): Non-Toxic
Activity (Escherichia coli [19]): Active
Ratio (Pseudomonas aeruginosa [20]): 4
inhibition (RAW264.7 [21]): Dose-dependent effect
Activity (Escherichia coli [22]): Active
MIC (Staphylococcus aureus [23]): 8 µg/mL
inhibition (RAW264.7 [24]): Active
